Data set [1] has as its system sandwich‐cultured human hepatocytes. Kind of data set: Hepatobiliary disposition in sandwich-cultured human hepatocytes. It counts as in vitro ADME. The settings on record: 10 min. In outline: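 Sandwich-cultured human hepatocytes from three donor liver preparations, cultured 6 days. [14C]-test compound was applied at 10 and 250 μmol/L, with [3H]-taurocholate as transporter-function control and LDH release as cytotoxicity check. Radioactivity was read by LSC. Accumulation is mean ± SD of triplicate wells. BEI, CLbiliary, intracellular concentration and Cic/Cec were derived.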

The test system of data set [2] is sandwich‐cultured mouse (NMRI) hepatocytes. The experiment in a line: Hepatobiliary disposition in sandwich-cultured mouse hepatocytes. It counts as in vitro ADME. The settings on record: 1 μmol/L, 10 min.
[3] abbreviates: donor 1, 1 μmol/L, mean ± SD of triplicate wells.
The mark [4] stands for this setting: donor 2, 1 μmol/L, mean ± SD of triplicate wells.
[5] abbreviates: donor 3, 1 μmol/L, mean ± SD of triplicate wells.
Setting [6] is: mean ± standard error of 3 donors, 1 μmol/L.

Consider `C[C@H](CCC(=O)NCCS(=O)(=O)O)[C@H]1CC[C@H]2[C@@H]3[C@H](O)C[C@@H]4C[C@H](O)CC[C@]4(C)[C@H]3C[C@H](O)[C@]12C` [TCA, taurocholate, reference compound], for which the BEI in data set [1] (donor 1, 1 μmol/L) is reported as 44.6%; in data set [1] (donor 2, 1 μmol/L) it was 74.2%; in data set [1] (donor 3, 1 μmol/L), 66.5%; in data set [1] (setting [6]) it was 61.7 ± 8.9%; in data set [2] it was 30.5%. Also, the CLbiliary in data set [1] (donor 1, 1 μmol/L) is given as 7.16 mL/min/kg; in data set [1] (donor 2, 1 μmol/L) it was 19.3 mL/min/kg; in data set [1] (donor 3, 1 μmol/L), 31.0 mL/min/kg; in data set [1] (setting [6]) it was 19.2 ± 6.9 mL/min/kg; in data set [2], 66.8 mL/min/kg. For the same molecule, the Cellular accumulation in data set [1] (setting [3]) came out at 30.7 ± 2.8 pmol/mg; in data set [1] (setting [4]), 23.2 ± 1.9 pmol/mg; in data set [1] (setting [5]) it was 53.9 ± 2.0 pmol/mg; in data set [1] (setting [6]) it was 35.9 ± 9.2 pmol/mg; in data set [2] (mean ± SD of triplicate wells), 150 ± 28 pmol/mg. The Total accumulation in data set [1] (setting [3]) is recorded as 55.3 ± 5.7 pmol/mg; in data set [1] (setting [4]) it was 89.7 ± 3.6 pmol/mg; in data set [1] (setting [5]) it was 161 ± 12 pmol/mg; in data set [1] (setting [6]) it was 102 ± 31 pmol/mg; in data set [2] (mean ± SD of triplicate wells), 215 ± 23 pmol/mg.

The values above are taken from publication PMC4804314 (Pharmacology Research & Perspectives, 2016).
